Laboratory results reported in PubChem BioAssay.
Calls of active or inactive are those of the source.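 How the source made its calls, unless noted: active means viability at or below 10% of carrier control in both of two separate runs; inconclusive means viability at or below 10% in only one of the two runs; inactive means the rest.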

Columns and labels:
[1] = reducers of endogenous Her2 protein level, primary screen, SKBR3 breast tumor cells, AlphaScreen, ATP viability (AID 461;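 active means Her2 level under about 52% in both replicate screens, with viability over 70% of control, limit read from the data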;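 on Her2 level: lower value means less Her2 protein in the cells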;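 on viability: percent of carrier control wells set as 100% viability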); conditions: 18-24 h, measured here: SKBR3 viability, ATP luminescence, at 10 µM
[2] = target: Receptor tyrosine-protein kinase erbB-2 (Homo sapiens) (UniProt P04626); test: as above; conditions: 18-24 h, at 10 µM, stronger effect = lower value
Chain of Receptor tyrosine-protein kinase erbB-2 (Homo sapiens) (P04626 whole entry, looked up): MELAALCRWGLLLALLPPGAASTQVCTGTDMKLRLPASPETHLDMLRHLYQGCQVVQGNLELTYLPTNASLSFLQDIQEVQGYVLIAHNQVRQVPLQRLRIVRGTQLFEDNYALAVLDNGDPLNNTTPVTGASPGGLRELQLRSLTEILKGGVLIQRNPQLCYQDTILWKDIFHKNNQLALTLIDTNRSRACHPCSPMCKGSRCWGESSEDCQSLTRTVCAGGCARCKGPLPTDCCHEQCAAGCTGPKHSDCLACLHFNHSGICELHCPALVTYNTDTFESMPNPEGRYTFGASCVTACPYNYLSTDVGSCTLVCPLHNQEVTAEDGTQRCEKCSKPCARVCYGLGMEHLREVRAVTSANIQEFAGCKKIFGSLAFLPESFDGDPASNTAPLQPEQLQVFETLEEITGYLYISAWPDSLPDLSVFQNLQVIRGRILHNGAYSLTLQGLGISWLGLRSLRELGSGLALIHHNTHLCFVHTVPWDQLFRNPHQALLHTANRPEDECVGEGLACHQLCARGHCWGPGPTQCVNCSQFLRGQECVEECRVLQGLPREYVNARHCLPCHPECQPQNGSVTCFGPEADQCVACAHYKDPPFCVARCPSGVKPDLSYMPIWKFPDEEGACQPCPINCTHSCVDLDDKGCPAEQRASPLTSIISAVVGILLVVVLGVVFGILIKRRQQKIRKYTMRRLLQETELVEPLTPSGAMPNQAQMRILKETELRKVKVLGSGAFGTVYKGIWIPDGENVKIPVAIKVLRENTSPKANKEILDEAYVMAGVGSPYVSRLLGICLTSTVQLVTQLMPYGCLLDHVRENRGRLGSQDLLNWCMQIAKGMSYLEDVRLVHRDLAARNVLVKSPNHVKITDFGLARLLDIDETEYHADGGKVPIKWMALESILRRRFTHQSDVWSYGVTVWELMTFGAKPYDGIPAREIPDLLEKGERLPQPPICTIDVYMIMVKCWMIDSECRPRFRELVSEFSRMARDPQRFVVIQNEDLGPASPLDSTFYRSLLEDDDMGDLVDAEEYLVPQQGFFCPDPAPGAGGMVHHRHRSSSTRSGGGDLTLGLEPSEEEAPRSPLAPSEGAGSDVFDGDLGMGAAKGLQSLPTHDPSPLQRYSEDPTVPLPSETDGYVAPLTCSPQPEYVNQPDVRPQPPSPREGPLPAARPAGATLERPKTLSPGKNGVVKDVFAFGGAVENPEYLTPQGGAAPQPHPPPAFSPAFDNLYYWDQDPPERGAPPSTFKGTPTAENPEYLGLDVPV

[3] = SK-BR-3 cell growth inhibitors, pilot screen, 24 h, human (AID 572); conditions: SK-BR-3 viability, CellTiter-Glo luminescence, at 10 µM, stronger effect = lower value;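 further: compound exposure lasted between 18 and 24 h rather than exactly 24 h; 100% = carrier-treated control wells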
[4] = HUVEC growth inhibition – cell-based, human, primary screen (AID 575;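 active means viability at or below 30% in both replicate assays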;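 further: 100% = median of untreated cell wells with 0.1% DMSO on each plate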); conditions: HUVEC proliferation, CellTiter-Glo luminescence, 72 h; at 10 µM; stronger effect = lower value
Outline: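 Assay system: Primary human umbilical vein endothelial cells | Quantity: 1250 cells per well | Medium: Supplemented EBM, 2% fetal bovine serum | Detection: CellTiter-Glo luminescence measuring cellular ATP | Read-out: % viability vs DMSO wells | Plate: Collagen-coated 384-well format | Times: 72 h exposure, 37 °C, 5% CO2, 30 min RT equilibration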

[5] = growth inhibitors of H69AR lung tumor, primary screen, human, duplicate replicates (AID 580;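 active means viability at or under a set limit in both replicates, limit being median viability minus 3 SD, cut at about 48% in these data, passing the limit was not always enough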;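 further: 100% = mean luminescence of untreated wells and 0% = no signal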); conditions: H69AR lung tumor cells viability, ATP luminescence, 72 h; at 10 µM; stronger effect = lower value
[6] = reversal of MRP1-mediated doxorubicin resistance, pilot screen, H69AR cells, doxorubicin co-treatment (AID 601;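 active means viability loss from added drug above about 55%, and viability with drug at most 40%, in both replicates, limit read from the data, passing the limit was not always enough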); conditions: CellTiter-Glo, 72 h, at 10 µM; for differential viability (reversal): stronger effect = higher value
[7] = 384-well plate pilot, post-Golgi transport modulator project, inhibition of yeast transport mutant growth (AID 636; in the data active means inhibition above about 31%); conditions: absorbance 615 nm, about 18 h, stronger effect = higher value
[8] = growth suppression of yeast trafficking mutant, preliminary HTS, modulators of trafficking downstream of Golgi apparatus project, 1536-format plate, OD 615 nm (AID 637; in the data active means inhibition above about 30%); conditions: yeast transport mutant growth, absorbance 615 nm, 18 h; stronger effect = higher value
[9] = H69AR cells + 2 uM doxorubicin, measured here: viability with 2 uM doxorubicin, stronger effect = lower value
[10] = H69AR cells, compound alone cytotoxicity

Structure (SMILES) | viability [1] [%] | Her2 level [2] | viability [3] | viability [4] | viability [5] | differential viability (reversal) ([6]; H69AR cells + 2 uM doxorubicin) | viability [6, 9] [%] | viability [6, 10] [%] | inhibition [7] | inhibition [8]
CCN(CC)S(=O)(=O)c1ccc(S(=O)(=O)N(Cc2ccccn2)Cc2ccco2)cc1 | 94 | 94.5% (inactive) | 94% (inactive) | 90.6% (inactive) | 91% (inactive) | -0.185% (inactive) | 91.2 | 91 | -2.03% (inactive) | 3.02% (inactive)
N#CCSc1nc(-c2ccccc2)cs1 | 86.5 | 98.5% (inactive) | 86.5% (inactive) | 109% (inactive) | 98% (inactive) | -0.97% (inactive) | 98.9 | 98 | -1.71% (inactive) | 2.58% (inactive)
CC1=C(C)C(=O)NC(Nc2nc(C)c3cc(C)cc(C)c3n2)N1 (stereo not given) | 120 | 79.5% (inactive) | 120% (inactive) | 10.6% (active) | 17.2% (active) | 6.29% (inactive) | 10.9 | 17.2 | -3.59% (inactive) | -3% (inactive)
N#CC1=C(N)OC(c2ccccc2)=C(C#N)C1c1ccc2c(c1)OCO2 (stereo not given) | 95 | 108% (inactive) | 95% (inactive) | 85.5% (inactive) | 93.8% (inactive) | 13.3% (inactive) | 80.6 | 93.8 | -0.13% (inactive) | 100% (active)
FC(F)(F)c1nnc2sc(-c3cccs3)nn12 | 102 | 86.5% (inactive) | 102% (inactive) | 93.9% (inactive) | 113% (inactive) | 19.7% (inactive) | 93 | 113 | -7.43% (inactive) | 4.6% (inactive)
CCc1cccc2c(=O)c(C(=O)N3CCCCCC3)c[nH]c12 | 104 | 102% (inactive) | 104% (inactive) | 98.4% (inactive) | 97.5% (inactive) | 1.41% (inactive) | 96.1 | 97.5 | -2% (inactive) | -6.94% (inactive)
COc1cc(C2c3c(n[nH]c3C)C(=O)N2c2ccc(Br)cc2)ccc1O (stereo not given) | 95 | 62.5% (inactive) | 95% (inactive) | 73.9% (inactive) | 87.8% (inactive) | 5.68% (inactive) | 82.2 | 87.8 | -0.13% (inactive) | -1% (inactive)
O=C1C2CC=C(Cl)CC2C(=O)N1c1ncn[nH]1 (stereo not given) | 86.5 | 96% (inactive) | 86.5% (inactive) | 106% (inactive) | 103% (inactive) | 2.85% (inactive) | 101 | 103 | 0.27% (inactive) | -5.32% (inactive)
CCN1CCN(CCCNC(=O)c2cn(CCOC)c(=O)c3c2c2ccccc2n3C)CC1 | 121 | 122% (inactive) | 121% (inactive) | 96.4% (inactive) | 97.2% (inactive) | 6.88% (inactive) | 90.3 | 97.2 | -2.11% (inactive) | -3.82% (inactive)
CCCC(=O)Nc1ccc2oc(-c3cccnc3)nc2c1 | 109 | 94% (inactive) | 109% (inactive) | 93.6% (inactive) | 88.5% (inactive) | -7.42% (inactive) | 96 | 88.5 | -4% (inactive) | 10% (inactive)
CCOC(=O)C1=C(C)N=C2SC(C)C(=O)N2C1c1cccc(F)c1 (stereo not given) | 102 | 89.5% (inactive) | 102% (inactive) | 85.2% (inactive) | 87.5% (inactive) | 0.855% (inactive) | 86.7 | 87.5 | -3.82% (inactive) | 1.13% (inactive)
CCn1nnc(NC(=O)c2ccc(-c3ccc(Cl)cc3)o2)n1 | 87.5 | 122% (inactive) | 87.5% (inactive) | 90% (inactive) | 91.2% (inactive) | 3.21% (inactive) | 88 | 91.2 | -6.62% (inactive) | -0.66% (inactive)
CCCC(C)C(=O)Nc1ccc(C(N)=O)cc1 (stereo not given) | 95 | 93.5% (inactive) | 95% (inactive) | 96% (inactive) | 93.1% (inactive) | 7.36% (inactive) | 85.7 | 93.1 | -5.81% (inactive) | -1.33% (inactive)
O=C(Nc1cccc2ccccc12)N1CCOCC1 | 119 | 103% (inactive) | 119% (inactive) | 85.9% (inactive) | 90.5% (inactive) | -8.41% (inactive) | 98.9 | 90.5 | -2.95% (inactive) | 11.3% (inactive)
CC(=O)NC(Cc1c[nH]c2ccccc12)C(=O)OCC(=O)Nc1cc(C)on1 (stereo not given) | 91.5 | 117% (inactive) | 91.5% (inactive) | 101% (inactive) | 97% (inactive) | 11% (inactive) | 86 | 97 | 3.46% (inactive) | -7.83% (inactive)
O=S(=O)(NCCSc1ccccc1)c1cccs1 | 95 | 86% (inactive) | 95% (inactive) | 102% (inactive) | 86.4% (inactive) | 11.9% (inactive) | 74.6 | 86.4 | -6.49% (inactive) | -5.5% (inactive)
Cn1c(=O)[nH]c(=O)c2c1nc(N(CCO)Cc1ccccc1)n2Cc1ccccc1Cl | 90.5 | 82.5% (inactive) | 90.5% (inactive) | 80.2% (inactive) | 81.6% (inactive) | 26% (inactive) | 55.6 | 81.6 | -5.47% (inactive) | 3.44% (inactive)
Cc1c(CCC#N)c(N2CCN(C3CCCCC3)CC2)n2c(nc3ccccc32)c1C#N | 88 | 83.5% (inactive) | 88% (inactive) | 74.7% (inactive) | 32.5% (active) | 10.4% (inactive) | 22.1 | 32.5 | -5.48% (inactive) | -0.16% (inactive)
O=C(O)CC1CCCC(c2ccccc2)C1=O (stereo not given) | 97 | 110% (inactive) | 97% (inactive) | 108% (inactive) | 99.6% (inactive) | 6.58% (inactive) | 93 | 99.6 | -6.4% (inactive) | -9.35% (inactive)
COCCN(CC(=O)NC1CCCCC1)C(=O)CSc1nc2ccccc2o1 | 98 | 96% (inactive) | 98% (inactive) | 90.8% (inactive) | 97.6% (inactive) | 4.13% (inactive) | 93.5 | 97.6 | -0.39% (inactive) | -5.24% (inactive)
CCOC(=O)c1cc2sc(C)cc2n1C(C)C(=O)OCC (stereo not given) | 97.5 | 79% (inactive) | 97.5% (inactive) | 95.8% (inactive) | 86.3% (inactive) | -6.21% (inactive) | 92.5 | 86.3 | -3.6% (inactive) | 1.8% (inactive)
O=C(O)CN1C(=O)C2(OCCCO2)c2ccccc21 | 86.5 | 102% (inactive) | 86.5% (inactive) | 101% (inactive) | 85.1% (inactive) | -0.23% (inactive) | 85.4 | 85.1 | -0.91% (inactive) | 0.49% (inactive)
COc1ccc(OC)c(C2=NOC(C(=O)NCCN3CCOCC3)C2)c1 (stereo not given) | 107 | 89.5% (inactive) | 107% (inactive) | 102% (inactive) | 90.6% (inactive) | 5.3% (inactive) | 85.3 | 90.6 | -1.18% (inactive) | -3.27% (inactive)
O=C(NCc1ccccc1)N1CCn2c(nc3ccccc32)C1 | 93.5 | 91.5% (inactive) | 93.5% (inactive) | 90.2% (inactive) | 92.9% (inactive) | 14.2% (inactive) | 78.7 | 92.9 | -3.73% (inactive) | 1.15% (inactive)
COC(=O)c1sc(N)c(C(=O)OC)c1CSc1nc2sc3c(c2c(=O)n1C)CCC3 | 88 | 103% (inactive) | 88% (inactive) | 81.5% (inactive) | 62.3% (inactive) | 8.74% (inactive) | 53.5 | 62.3 | -2.84% (inactive) | 2.62% (inactive)
c1ccc(N2CCN(Cc3ccnc4ccccc34)CC2)cc1 | 98 | 81.5% (inactive) | 98% (inactive) | 71.2% (inactive) | 72.4% (inactive) | -21.1% (inactive) | 93.5 | 72.4 | -6.22% (inactive) | -0.82% (inactive)
CCC(C)(C)NC(=O)C(c1ccco1)N(C(=O)Cn1nnc2ccccc21)c1ccc2c(c1)OCO2 (stereo not given) | 92.5 | 85% (inactive) | 92.5% (inactive) | 78.1% (inactive) | 105% (inactive) | 18.9% (inactive) | 85.9 | 105 | -0.53% (inactive) | -1.13% (inactive)
COC(=O)c1cc2oc(C)cc2n1CC(=O)Nc1ccc(C)c(C)c1 | 85.5 | 83% (inactive) | 85.5% (inactive) | 59.5% (inactive) | 83.8% (inactive) | -3.33% (inactive) | 87.1 | 83.8 | 0.51% (inactive) | -7% (inactive)
